Values joined by “and” are separate entries in the source; they are usually repeats but may differ in a detail not shown here. Equal values may be shown once. Read-outs that look alike come from different tables or passages of the source.
Legend:
[1] = 750 mg once followed by 250 mg once daily for 4 days (750/250 mg); cited from earlier work
[2] = test system: multidrug and toxin extrusion (MATE) 1; conditions: in vitro; cited from earlier work
plasma protein [3] = test: Unbound fraction in plasma; format: in vivo; conditions: human, oral, 375 mg, protein binding rate (= [1 − unbound fraction] × 100), humans
[4] = test system: organic cation transporter (OCT) 2; conditions: in vitro; cited from earlier work
plasma protein [5] = conditions: mice; cited from earlier work
[6] = Safety assessment: treatment-emergent adverse events; format: in vivo, human; conditions: single oral 375 mg
Method in brief: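 Open-label, nonrandomized, parallel-group Phase 1 study in adults with mild, moderate or severe renal impairment (severe excluded if hemodialysis-dependent) and normal renal function. Normal-function controls were matched to moderate-impairment participants by sex, age (± 5 years) and BMI (± 10%). Each received a single oral 375 mg dose as three 125-mg tablets. TEAEs were recorded for nature, frequency and severity, and coded by MedDRA v25.0 System Organ Class/Preferred Term in all treated participants.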

plasma protein [7] = conditions: hamsters; cited from earlier work
MATE-2K = conditions: in vitro; cited from earlier work
[8] = for AUC0–last GLS mean ratio / t1/2,z GLS mean ratio / Ae (cumulative amount excreted unchanged in urine) / CL/F / Feu (fraction of dose excreted unchanged into urine): single oral 375 mg; for Ae (cumulative amount excreted unchanged in urine) / CL/F / Feu (fraction of dose excreted unchanged into urine): geometric mean (CV%)
[9] = mild impairment/normal function
[10] = moderate impairment/normal function
[11] = severe impairment/normal function

## Cn1cnc(Cn2c(=O)[nH]/c(=N\c3cc4cn(C)nc4cc3Cl)n(Cc3cc(F)c(F)cc3F)c2=O)n1 [ensitrelvir]
[1]
  tolerability: demonstrated tolerability
[2]
  substrate for MATE1: not a substrate
Plasma protein [3]
  fraction unbound: 0.983 to 0.988
[4]
  substrate for OCT2: not a substrate
Plasma protein [5]
  protein binding rate: 97.6%
[6]; mild renal impairment (N = 8)
  Any treatment-related TEAE: 1 (12.5) n (%)
[6]; moderate renal impairment (N = 8)
  Any treatment-related TEAE: 1 (12.5) n (%)
[6]; all groups
  severity category of all TEAEs and treatment-related TEAEs: mild or moderate
Plasma protein [7]
  protein binding rate: 98.3%
MATE-2K
  substrate for MATE-2K: not a substrate
[8]; [9]
  AUC0–last GLS mean ratio: 1.4303
  t1/2,z GLS mean ratio: 1.19 and 1.1855
[8]; mild renal impairment
  Ae (cumulative amount excreted unchanged in urine): 45.7 (44.7) mg
  CL/F: 0.262 (20.8) L/h
  Feu (fraction of dose excreted unchanged into urine): 12.2 (44.7) %
[8]; [10]
  AUC0–last GLS mean ratio: 1.4780
  t1/2,z GLS mean ratio: 1.24 and 1.2434
[8]; moderate renal impairment
  Ae (cumulative amount excreted unchanged in urine): 58.6 (20.6) mg
  CL/F: 0.253 (26.0) L/h
  Feu (fraction of dose excreted unchanged into urine): 15.6 (20.6) %
[8]; normal renal function
  Ae (cumulative amount excreted unchanged in urine): 54.8 (29.5) mg
  CL/F: 0.376 (26.0) L/h
  Feu (fraction of dose excreted unchanged into urine): 14.6 (29.5) %
[8]; renal impairment vs normal renal function
  increased AUC level with renal impairment: < 2 fold
[8]; [11]
  AUC0–last GLS mean ratio: 1.5475
  t1/2,z GLS mean ratio: 1.61 and 1.6072
[8]; severe renal impairment
  Ae (cumulative amount excreted unchanged in urine): 49.2 (26.5) mg
  CL/F: 0.235 (26.1) L/h
  Feu (fraction of dose excreted unchanged into urine): 13.1 (26.5) %

Reference: PMC10965878 (Infectious Diseases and Therapy, 2024)
